Data on eleven compounds can be found in PubChem BioAssay AID623889 (Vanderbilt Specialized Chemistry Center, 2012).

In this experiment the target is Metabotropic glutamate receptor 4 (Rattus norvegicus) (UniProt P31423). Description: glutamate potency shift at mGlu4 – rat, HEK/GIRK cells, thallium flux, mGlu4 lead optimization, SAR follow-up (AID 623889). Particulars: at 30 µM, stronger effect = higher value; for glutamate max response: glutamate fold shift, measured here: glutamate maximal response with compound. The method, boiled down: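 Material: HEK cells stably co-expressing GIRK channel, M4 receptor and rat mGlu4. Dosing: single test compound concentration, 30 µM final (from 2x solution). Timing: compound pre-incubation about 2.5 min before glutamate addition. Signal: FluoZin-2 fluorescence thallium flux. Evaluation: leftward fold shift of glutamate curve from four-parameter logistic fits.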
Metabotropic glutamate receptor 4 (Rattus norvegicus), sequence (P31423 whole entry, looked up): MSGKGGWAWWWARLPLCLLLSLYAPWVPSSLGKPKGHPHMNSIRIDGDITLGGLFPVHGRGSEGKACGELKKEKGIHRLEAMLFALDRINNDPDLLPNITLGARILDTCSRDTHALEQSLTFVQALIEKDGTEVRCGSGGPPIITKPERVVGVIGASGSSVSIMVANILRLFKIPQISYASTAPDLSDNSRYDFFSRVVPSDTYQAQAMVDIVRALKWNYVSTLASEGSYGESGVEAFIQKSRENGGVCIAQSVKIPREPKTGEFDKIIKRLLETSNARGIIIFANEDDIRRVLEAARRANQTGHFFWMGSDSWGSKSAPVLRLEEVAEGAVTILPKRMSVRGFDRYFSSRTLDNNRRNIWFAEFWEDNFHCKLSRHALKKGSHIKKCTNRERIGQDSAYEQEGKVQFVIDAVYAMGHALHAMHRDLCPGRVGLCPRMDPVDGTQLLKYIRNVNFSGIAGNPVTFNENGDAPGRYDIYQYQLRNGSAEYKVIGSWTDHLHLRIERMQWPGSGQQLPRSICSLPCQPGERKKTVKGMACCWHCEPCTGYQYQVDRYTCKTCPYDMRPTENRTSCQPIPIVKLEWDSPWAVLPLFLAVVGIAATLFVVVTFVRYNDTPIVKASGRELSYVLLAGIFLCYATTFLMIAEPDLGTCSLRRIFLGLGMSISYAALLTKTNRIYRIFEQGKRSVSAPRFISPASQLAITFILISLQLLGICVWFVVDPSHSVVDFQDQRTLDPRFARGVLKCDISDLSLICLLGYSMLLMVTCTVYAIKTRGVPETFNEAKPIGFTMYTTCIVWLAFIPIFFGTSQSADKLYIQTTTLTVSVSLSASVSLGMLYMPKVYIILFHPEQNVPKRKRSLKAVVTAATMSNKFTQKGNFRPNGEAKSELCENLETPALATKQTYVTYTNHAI

Several values for one entry are separate records, joined by “and”; a condition that tells them apart may be missing. Identical values can stand only once.

Regarding `COc1cc(Nc2noc3cccnc23)ccc1Cl`, the fold shift is 6.67 and the glutamate max response was determined as 84.3%.

For `O=C(Nc1ccc2c(c1)C(=O)NC2=O)c1ccccn1`, the fold shift was 2.52 and the glutamate max response is 105%.

`CC(C)N(C(=O)c1ccccn1)c1cccc(Cl)c1`: the fold shift was 3.16 and the glutamate max response was found to be 108%.

In the case of `Clc1ccc2nc(-c3ccccn3)[nH]c2c1`, the fold shift is 15.3 and the glutamate max response worked out at 87.2%.

For `Fc1cccc(Nc2noc3cccnc23)c1`, the fold shift was 8.9 and the glutamate max response amounted to 93.6%.

`O=C(Nc1cccc(Cl)c1)c1ccccn1`: the fold shift is 30.2 and the glutamate max response worked out at 88.8%.

In the case of `COc1cc2nc(-c3ccccn3)[nH]c2cc1Cl`, the fold shift was 3.21 and the glutamate max response turned out to be 90.9%.

As for `Clc1cccc(Nc2ncnc3cccnc23)c1`, the fold shift was 4.02 and the glutamate max response was determined as 87.2%.

Consider `FC(F)Oc1cccc(Nc2noc3cccnc23)c1`, for which the fold shift was 21.7 and 16.3; the glutamate max response is 98.4% and 99.7%.

For `O=C(Nc1ccc2cn[nH]c2c1)c1ccccn1`, the fold shift is 11.9 and the glutamate max response was 103%.

On to `Clc1cccc(Nc2noc3cccnc23)c1`, for which the fold shift was 31.1 and 22.7 and 17.8; the glutamate max response is 90.3% and 98.5% and 99.1%.
